Reference: publication PMC4496304 (Environmental science & technology, 2015)
“Also recorded” adds a separate entry of the source. Structures can show the parent of a compound that is named as a salt. Where two headings read alike, the source gives them in different places. Marks after values point to notes of the source that are not given here.

Legend:
human transthyretin = settings: cited from earlier work
[1] = type: in vivo, male Sprague-Dawley rats
Method in brief: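 Single tail-vein injection in male rats (247 ± 8 g, 7-day acclimatization): 2 mM dosing solution in 5% (v/v) DMSO/sterile saline, 575 μg/kg; vehicle-injected controls. Killed by CO2 and cervical dislocation ~3 min, 1 h or 24 h post-dose (n = 6). Feces and intestinal contents came from rats held 24 h in metabolism cages. Tissues homogenized in 4 volumes water (liver: 20% acetonitrile). Analysis by negative-ion LC-ESI-MS/MS with internal standard.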

[2] = Stability of 4-PCB 11 sulfate in rat urine; type: in vitro ADME; settings: 24 hours at 25 °C (experiments not shown)
[3] = PCB 11 and its metabolites, rat, cited from earlier work
[4] = 3min, iv 575 μg/kg, assuming total dose 142 μg
[5] = 24 hours, iv 575 μg/kg, assuming total dose 142 μg
[6] = 1 hour, iv 575 μg/kg, assuming total dose 142 μg

O=S(=O)(O)Oc1ccc(-c2cccc(Cl)c2)cc1Cl [4-PCB 11 sulfate, 3,3′-dichloro-4′-sulfooxy-biphenyl]
Affinity for transthyretin (T4 binding sites) (human transthyretin): affinity comparable to the physiological ligand, thyroxine; also recorded: among the most potent ligands | Fraction of 4-PCB 11 sulfate not recoverable ([1]; 1 hour, all samples examined): about two thirds | 4-PCB 11 sulfate concentrations in tissues and fluids examined ([1]; after 24 hours of exposure): below the LOD | Observable 4-PCB 11 sulfate levels as fraction of the initial dose ([1]; after one hour): about one third | 4-PCB 11 sulfate in bile ([1]; bile collected during 1 hour after injection, bile duct-cannulated rats, iv): 34 ± 3.9 µg | Fluid or Tissue (ml or g): brain, exposed animals ([1]; brain weight, exposed rats): 1.69 ± 0.07 ml or g | % of total dose in brain [1, 4]: 0.6 ± 0.2% | 4-PCB 11 sulfate in brain ([1]; 3min, iv 575 μg/kg, rat): 0.8 ± 0.3 µg | 4-PCB 11 sulfate in brain ([1]; 1 hour, iv 575 μg/kg, rat, detectable only in three samples): 0.9 ± 0.9 ^c μg | % of total dose in brain [1, 5]: 0% | 4-PCB 11 sulfate in brain ([1]; 24 hours, iv 575 μg/kg, rat): < LOD | % of total dose in feces ([1]; feces, 24 hours, iv 575 μg/kg, assuming total dose 142 μg): 0% | 4-PCB 11 sulfate in feces ([1]; feces, 24 hours, iv 575 μg/kg, rat): did not contain detectable levels; also recorded: undetectable; also recorded: < LOD | % of total dose in intestinal contents ([1]; intestinal contents, 24 hours, iv 575 μg/kg, assuming total dose 142 μg): 0% | 4-PCB 11 sulfate in intestinal contents ([1]; intestinal contents, 24 hours, iv 575 μg/kg, rat): did not contain detectable levels; also recorded: undetectable; also recorded: < LOD | Fluid or Tissue (ml or g): kidneys, exposed animals ([1]; kidneys weight, exposed rats): 1.86 ± 0.16 ml or g | % of total dose in kidneys [1, 4]: 8.7 ± 2.4% | 4-PCB 11 sulfate in kidneys ([1]; 3min, iv 575 μg/kg, rat): 12 ± 3.4 µg | % of total dose in kidneys [1, 6]: 1.1 ± 0.5% | 4-PCB 11 sulfate in kidneys ([1]; 1 hour, iv 575 μg/kg, rat): 1.6 ± 0.7 µg | % of total dose in kidneys [1, 5]: 0% | Fluid or Tissue (ml or g): liver, exposed animals ([1]; liver weight, exposed rats): 10.6 ± 0.94 ml or g | % of total dose in liver [1, 4]: 47 ± 15% | 4-PCB 11 sulfate in liver ([1]; 3min, iv 575 μg/kg, rat): 67 ± 21 µg | % of total dose in liver [1, 6]: 2 ± 1% | 4-PCB 11 sulfate in liver ([1]; 1 hour, iv 575 μg/kg, rat): 2.9 ± 1.4 µg | % of total dose in liver [1, 5]: 0% | 4-PCB 11 sulfate in liver ([1]; 24 hours, iv 575 μg/kg, rat): < LOD | Fluid or Tissue (ml or g): lungs, exposed animals ([1]; lungs weight, exposed rats): 1.3 ± 0.18 ml or g | % of total dose in lungs [1, 4]: 3.9 ± 1% | 4-PCB 11 sulfate in lungs ([1]; 3min, iv 575 μg/kg, rat): 5.6 ± 1.4 µg | % of total dose in lungs [1, 6]: 0.4 ± 0.4% | 4-PCB 11 sulfate in lungs ([1]; 1 hour, iv 575 μg/kg, rat): 0.6 ± 0.6 µg | % of total dose in lungs [1, 5]: 0% | 4-PCB 11 sulfate in lungs ([1]; 24 hours, iv 575 μg/kg, rat): < LOD | Blood brain barrier crossing (detection in brain tissue) ([1]; rat, iv): ability to cross the blood brain barrier | Organ weights, exposed versus control animals ([1]; rat, iv 575 μg/kg): no significant differences | % of total dose in serum ([1]; 3min, iv 575 μg/kg, assuming total dose 142 μg per animal): 35 ± 8.5% | 4-PCB 11 sulfate in serum ([1]; 3min post-injection, iv 575 μg/kg, rat): 50 ± 12 µg | % of total dose in serum [1, 6]: 2.1 ± 1.2% | 4-PCB 11 sulfate in serum ([1]; 1 hour, iv 575 μg/kg, rat): 3.0 ± 1.6 µg | % of total dose in serum [1, 5]: 0% | 4-PCB 11 sulfate in serum ([1]; 24 hours, iv 575 μg/kg, rat): < LOD | % of total dose in urine ([1]; urine, 24 hours collection, iv 575 μg/kg, assuming total dose 142 μg): 3.7 ± 1.8% | 4-PCB 11 sulfate in urine ([1]; urine, 24 hours collection, iv 575 μg/kg, rat): 5.3 ± 2.5 µg | Stability in rat urine [2]: stable

Clc1cccc(-c2cccc(Cl)c2)c1 [PCB 11, 3,3′-dichlorobiphenyl]
t1/2 clearance from liver ([3]; liver): 2.1 h | t1/2 clearance from lungs ([3]; lungs): 1.9 h | t1/2 clearance from serum ([3]; serum): 1.8 h
